Shown are actives, neighbours in structure and some others; about 2.3% of the full set was active somewhere.
TbMetRS inhib: blocks T. brucei methionyl-tRNA synthetase activity; AID 624268; 360,000 compounds, 0.4% hits; purified T. brucei MetRS, ATP depletion, Kinase-Glo luminescence; inhibition, % at 11.9 µM;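 active means inhibition above a per-plate cutoff of the control wells' mean inhibition plus 3 SD, cut at about 5.5% in these data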
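technique = Kinase-Glo luminescence, ATP depletion format | system = purified MetRS (methionyl-tRNA synthetase) enzyme from Trypanosoma brucei | timing = 15 min preincubation, 2 h reaction, all 25 °C | evaluation = percent inhibition versus plate control medians | dosing = single dose, 11.9 µM final nominal, 0.9% final DMSO | also added = substrates ATP, L-methionine and bulk Escherichia coli tRNA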
PLCb3 inh: inhibitors of human phospholipase C beta3. Q01970. Purified PLC-beta3, fluorogenic substrate, fluorescence. inhibition, % at 12.2 µM. 370,000 compounds, 0.18% hits; in the data active means inhibition above about 11%
ADAM10 inh: inhibits human ADAM10. AID 720582. O14672. recombinant ADAM10, EDANS/DABCYL FRET peptide cleavage, 3 h. 370,000 compounds, 0.62% hits. inhibition, % at 7 µM;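 active means inhibition above a per-campaign cutoff equal to the mean of compounds falling between control-based bounds plus 3 SD, cut at about 20% in these data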
ADAM17 inh: inhibitors of human ADAM17 | P78536 | recombinant ADAM17, EDANS/DABCYL FRET peptide cleavage | inhibition, % at 6.95 µM | 370,000 compounds, 0.83% hits | AID 720648;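 active means inhibition above the mean of compounds lying between control limits plus 3 SD, set per campaign, cut at about 8.5% in these data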
PLC-gamma1 inh: blocks human PLC-gamma1 enzyme activity | 370,000 compounds, 0.84% hits | purified PLC-gamma1, fluorogenic substrate, fluorescence | P19174 | inhibition, % at 12.2 µM
Target sequence (P19174 whole entry, looked up): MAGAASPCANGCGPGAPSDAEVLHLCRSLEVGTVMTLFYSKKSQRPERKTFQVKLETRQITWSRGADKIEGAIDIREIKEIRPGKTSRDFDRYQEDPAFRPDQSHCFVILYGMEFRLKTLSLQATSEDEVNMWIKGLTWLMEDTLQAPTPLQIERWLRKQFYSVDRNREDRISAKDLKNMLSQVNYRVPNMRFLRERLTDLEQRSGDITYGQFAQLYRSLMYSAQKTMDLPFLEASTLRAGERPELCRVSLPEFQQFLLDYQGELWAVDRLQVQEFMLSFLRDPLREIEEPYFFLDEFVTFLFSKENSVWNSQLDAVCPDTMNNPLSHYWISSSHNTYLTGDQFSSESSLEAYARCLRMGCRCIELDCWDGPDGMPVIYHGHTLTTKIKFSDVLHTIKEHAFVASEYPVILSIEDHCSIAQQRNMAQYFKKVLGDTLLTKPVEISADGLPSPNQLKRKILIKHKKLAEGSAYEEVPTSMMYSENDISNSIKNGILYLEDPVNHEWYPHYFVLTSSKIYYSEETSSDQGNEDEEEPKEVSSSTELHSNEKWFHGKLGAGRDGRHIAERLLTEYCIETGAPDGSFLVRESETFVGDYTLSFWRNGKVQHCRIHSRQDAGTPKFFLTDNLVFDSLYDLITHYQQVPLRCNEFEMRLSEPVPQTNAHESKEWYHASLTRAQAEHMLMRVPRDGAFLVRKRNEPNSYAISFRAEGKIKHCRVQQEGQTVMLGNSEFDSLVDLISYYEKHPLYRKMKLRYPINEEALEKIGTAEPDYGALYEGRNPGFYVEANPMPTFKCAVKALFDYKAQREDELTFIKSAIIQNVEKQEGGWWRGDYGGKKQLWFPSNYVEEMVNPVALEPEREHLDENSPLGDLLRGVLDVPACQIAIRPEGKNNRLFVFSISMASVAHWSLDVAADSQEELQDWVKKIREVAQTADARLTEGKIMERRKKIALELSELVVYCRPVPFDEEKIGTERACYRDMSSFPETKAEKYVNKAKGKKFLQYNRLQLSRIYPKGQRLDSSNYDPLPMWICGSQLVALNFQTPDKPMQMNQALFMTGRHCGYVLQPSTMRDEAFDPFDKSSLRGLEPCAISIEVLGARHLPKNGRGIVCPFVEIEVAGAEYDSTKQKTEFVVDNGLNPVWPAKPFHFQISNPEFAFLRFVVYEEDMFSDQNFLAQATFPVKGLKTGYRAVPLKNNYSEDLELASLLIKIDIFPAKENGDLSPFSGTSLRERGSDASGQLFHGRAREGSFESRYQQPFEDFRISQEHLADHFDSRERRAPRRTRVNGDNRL
PLCg1 ctr: inhibits human PLC-gamma1 in PLC-beta3 counter-screen; AID 743258; shares compounds with PLC-gamma1 inh; inhibition, % at 12.3 µM; purified PLC-gamma1, fluorogenic substrate, fluorescence; 3,300 compounds, 3.1% hits
PLCbeta3 conf: human PLC-beta3 inhibition, confirmation; shares compounds with PLC-gamma1 inh; purified PLC-beta3, fluorogenic substrate fluorescence; inhibition, % at 12.3 µM; 3,300 compounds, 1% hits; AID 743261; in the data active means inhibition above about 11%
Numbers stand for hits; n = inactive; x = not tested or not shown. Unless noted, no stated cut-off is given here; in the data, active means inhibition above about 9.5%; inactive means the rest.

SMILES	TbMetRS inhib	PLCb3 inh	ADAM10 inh	ADAM17 inh	PLC-gamma1 inh	PLCg1 ctr	PLCbeta3 conf
CC(=O)NS(=O)(=O)c1ccc(NC(=O)C(Sc2ccccc2)c2ccccc2)cc1 (stereo unspecified)	n	n	n	n	n	x	x
CCOC(=O)CSc1cc(=O)n(CC)c2ccccc12	n	n	n	n	10	n	n
Cc1ccc(CN2CCN(Cc3cccc4c3OCO4)CC2CCO)cc1 (stereo unspecified)	n	15	n	n	n	n	n
CC(=O)N1CCCc2cc(S(=O)(=O)N(C)Cc3ccccc3)ccc21	n	n	n	n	9.8	n	n
CC(C)c1ccc(S(=O)(=O)N2CCN(C(=O)CCNS(=O)(=O)c3ccccc3F)CC2)cc1	n	n	n	n	18	n	n
O=C(NCc1ccc(F)cc1)c1cc(C2CCCN(C(=O)c3cccs3)C2)on1 (stereo unspecified)	n	n	n	n	n	x	x
CN1C(=O)C[C@@](C#N)(C(=O)NCc2ccc3c(c2)OCO3)[C@H]1c1ccccc1	x	n	n	n	n	x	x
ONC(=Nc1ccc(Cl)cc1)c1ccccc1	n	12	n	n	n	n	12
COc1ccc(-n2c(SCC(=O)Nc3ccccc3-c3ccccc3)nnc2-c2ccccn2)cc1	x	n	n	n	10	n	n
CCCCN(C(=O)c1cc(Cl)nc2ccccc12)c1c(N)n(CCCC)c(=O)[nH]c1=O	n	n	n	n	n	x	x
COc1ccccc1CC(=O)Nc1ccc(S(=O)(=O)N2CC(C)CC(C)C2)cc1 (stereo unspecified)	n	n	n	n	n	x	x
Cc1cccc(CN2CCN(CC(=O)NCc3ccc(F)cc3)C2=O)c1	n	n	n	n	11	n	n
CCOc1ccc(NC(=O)CN(C)C(=O)CCc2ccccc2Cl)cc1OCC	n	n	n	n	n	x	x
O=C(Nc1ccccc1)SC1CCCCC1	n	n	n	n	n	x	x
O=C(c1ccco1)N1CCN(Cc2nnc(-c3ccccc3F)o2)CC1	n	n	n	n	9.8	n	n
Cc1nnc(SCC(=O)NC2CCCc3ccccc32)n1-c1ccccc1 (stereo unspecified)	n	n	n	n	11	n	n
C=CCN1[C@@H](CC(C)C)COc2cc(N3CCSCC3)ccc2S1(=O)=O	x	n	n	n	n	x	x
COc1ccc(C)cc1N(C)C(=O)Cc1c(C(=O)O)n(C)c2ccccc12	n	n	n	n	n	x	x
CCNC(=O)C1CCCN(C(=O)c2cccc(Cl)c2)CC1 (stereo unspecified)	n	n	n	n	n	x	x
CCC(=O)Nc1ccc2ccccc2c1	n	n	n	n	n	x	x
COc1ccc(-c2cc3cc(-c4cc(OC)c(OC)c(OC)c4)ccc3o2)cc1	n	n	n	n	n	x	x
O=C(c1ccco1)N1CCN(C(=O)C2CC(c3ccccc3F)=NO2)CC1 (stereo unspecified)	n	n	n	n	14	n	n
Cc1ccccc1NC1=C/C(=N\S(=O)(=O)c2cccs2)c2ccccc2C1=O	n	n	n	n	n	x	x
CCOC(=O)c1cnc2ccc(C)cc2c1NCCN1CCOCC1	n	n	n	n	11	n	n
O=C1/C(=C\c2cccc(O)c2O)SC(=S)N1Cc1ccccc1	n	n	n	n	n	x	x
SMILES	TbMetRS inhib	PLCb3 inh	ADAM10 inh	ADAM17 inh	PLC-gamma1 inh	PLCg1 ctr	PLCbeta3 conf
O=C(NCc1ccco1)c1ccc(CNc2c(N3CCCCC3)c(=O)c2=O)cc1	n	11	n	n	n	n	n
O=C(Nc1ccc(F)cc1F)c1c(C(F)(F)F)ccnc1Oc1ccccc1	n	n	n	n	11	n	n
O=C1CN(C(=O)COC(=O)c2cccc(Br)c2)c2ccccc2N1	n	n	n	n	14	n	n
CCOc1cc(C)nc(NCc2ccccc2)n1	n	n	n	n	n	x	x
COc1ccccc1CNc1ncccn1	n	n	n	n	9.7	n	n
CCNc1nc(OC)nc(N2CCC(Cc3ccccc3)CC2)n1	n	11	n	n	n	n	n

Screens (PubChem)
